Calls of active or inactive are those of the source. No cut-off for these calls is given here.
Columns and labels:
[1] = tested on: THP-1; assay: Antiinflammatory activity in human THP1 cells assessed as inhibition of LPS-stimulated TNFalpha production by measuring TNF-alpha level in serum at 10 uM preincubated for 2 hrs followed by LPS addition measured after 22 hrs by flow cytometry (reference value: 9900 +/- 300 pg/ml); format: functional
[2] = tested on: A549; assay: Cytotoxicity against human A549 cells assessed as reduction in cell viability after 72 hrs by CCK-8 assay; format: functional, cell-based; conditions: A549, 72 h
[3] = tested on: THP-1; assay: Antiinflammatory activity in human THP1 cells assessed as inhibition of LPS-stimulated MCP-1 level in serum at 10 uM preincubated for 2 hrs followed by LPS addition measured after 22 hrs by flow cytometry; format: functional, cell-based
[4] = tested on: PC-9; assay: Cytotoxicity against human PC9 cells assessed as reduction in cell viability after 72 hrs by CCK-8 assay; format: functional, cell-based; conditions: PC-9, 72 h
[5] = tested on: THP-1; assay: Antiinflammatory activity in human THP1 cells assessed as inhibition of LPS-stimulated IL-10 level in serum at 10 uM preincubated for 2 hrs followed by LPS addition measured after 22 hrs by flow cytometry; format: functional, cell-based
[6] = tested on: THP-1; assay: Antiinflammatory activity in human THP1 cells assessed as inhibition of LPS-stimulated IL-12p70 level in serum at 10 uM preincubated for 2 hrs followed by LPS addition measured after 22 hrs by flow cytometry; format: functional, cell-based
[7] = tested on: THP-1; assay: Antiinflammatory activity in human THP1 cells assessed as inhibition of LPS-stimulated IL-6 production by measuring IL-6 level in serum at 10 uM preincubated for 2 hrs followed by LPS addition measured after 22 hrs by flow cytometry (reference value: 6100 +/- 200 pg/ml); format: functional
[8] = tested on: MCF7; assay: Cytotoxicity against human MCF7 cells assessed as reduction in cell viability after 72 hrs by CCK-8 assay; format: functional, cell-based; conditions: MCF7, 72 h
In short: (§1)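 Cells were kept at 37 °C in DMEM with 10% nondialyzed FBS and 2 mM L-glutamine. The Oct4-GFP line is MCF-7 made stem-like by lentiviral Oct4-GFP overexpression. Cells were seeded at 3000/well and grown 24 h, then exposed to six concentrations of compound (DMSO solutions) for 72 h.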

[9] = tested on: MCF7; assay: Induction of apoptosis in human MCF7 cells assessed as viable cells at 5 uM after 24 hrs by Annexin V-FITC/propidium iodide staining based flow cytometry (reference value: 96.6%); format: functional; conditions: MCF7, 24 h, read-out: Activity
[10] = tested on: MCF7; assay: Induction of apoptosis in human MCF7 cells assessed as necrotic cells at 10 uM after 24 hrs by Annexin V-FITC/propidium iodide staining based flow cytometry (reference value: 2.19%); format: functional
[11] = tested on: MCF7; assay: Induction of apoptosis in human MCF7 cells assessed as late apoptotic cells at 10 uM after 24 hrs by Annexin V-FITC/propidium iodide staining based flow cytometry (reference value: 0.309%); format: functional
[12] = tested on: MCF7; assay: Induction of apoptosis in human MCF7 cells assessed as late apoptotic cells at 5 uM after 24 hrs by Annexin V-FITC/propidium iodide staining based flow cytometry (reference value: 0.309%); format: functional
[13] = tested on: MCF7; assay: Cytotoxicity against human MCF7 cells expressing Oct4-GFP assessed as reduction in cell viability after 72 hrs by CCK-8 assay; format: functional, cell-based; conditions: MCF7, 72 h
In short: as §1, with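 “h. CCK-8 was added for 2 h at 37 °C and A450 read to give IC50.” for “h.”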

[14] = tested on: MCF7; assay: Induction of apoptosis in human MCF7 cells assessed as early apoptotic cells after 24 hrs by Annexin V-FITC/propidium iodide staining based flow cytometry; format: functional, cell-based
[15] = tested on: MCF7; assay: Induction of apoptosis in human MCF7 cells assessed as viable cells at 10 uM after 24 hrs by Annexin V-FITC/propidium iodide staining based flow cytometry (reference value: 96.6%); format: functional; conditions: MCF7, 24 h, read-out: Activity
[16] = tested on: MCF7; assay: Induction of apoptosis in human MCF7 cells assessed as late apoptotic cells after 24 hrs by Annexin V-FITC/propidium iodide staining based flow cytometry; format: functional, cell-based
[17] = tested on: MCF7; assay: Induction of apoptosis in human MCF7 cells assessed as early apoptotic cells at 5 uM after 24 hrs by Annexin V-FITC/propidium iodide staining based flow cytometry (reference value: 0.866%); format: functional
[18] = tested on: MCF7; assay: Induction of apoptosis in human MCF7 cells assessed as early apoptotic cells at 10 uM after 24 hrs by Annexin V-FITC/propidium iodide staining based flow cytometry (reference value: 0.866%); format: functional
[19] = tested on: MCF7; assay: Induction of apoptosis in human MCF7 cells assessed as necrotic cells at 5 uM after 24 hrs by Annexin V-FITC/propidium iodide staining based flow cytometry (reference value: 2.19%); format: functional

Structure (SMILES) | Activity [1] [pg/mL] | IC50 [2] [µM] | inhibition [3] | IC50 [4] [µM] | inhibition [5] | inhibition [6] | Activity [7] [pg/mL] | IC50 [8] [µM] | other results
Nc1cccc2c1C(=O)N(C1CCC(=O)NC1=O)C2=O (configuration not stated) [POMALIDOMIDE] | 7500 | – | – | – | – | – | – | – | –
CNC1=N/C(=N/c2nc(Cc3ccc4c(c3)OCO4)cn2C)C(=O)O1 | 9900 | > 20 | inactive | > 20 | inactive | inactive | 7600 | > 20 | –
COc1ccc(Cc2nc(/N=C3\NC(=O)N(C)C3=O)n(C)c2Cc2ccc(OC)c(OC)c2O)cc1 [PYRONAAMIDINE] | – | 7.8 | – | 5.6 | – | – | – | 5.2 | viability at 5 µM [9]: 82%; Activity [10]: 2.55%; Activity [11]: 30.1%; Activity [12]: 6.25%; IC50 [13]: 10 µM; Activity [14]: Dose-dependent effect; viability at 10 µM [15]: 34.8%; Activity [16]: Dose-dependent effect; Activity [17]: 10.2%; Activity [18]: 32.3%; Activity [19]: 1.54%
CC(C)=CCC/C(C)=C/Cc1cc(-c2coc3cc(O)ccc3c2=O)ccc1O | – | – | – | – | – | – | 2700 | – | –
CC(=O)O[C@H]1C(=O)[C@@]2(C)[C@H]([C@H](OC(=O)c3ccccc3)[C@]3(O)C[C@H](OC(=O)[C@H](O)[C@@H](NC(=O)c4ccccc4)c4ccccc4)C(C)=C1C3(C)C)[C@]1(OC(C)=O)CO[C@@H]1C[C@@H]2O [PACLITAXEL] | – | 0.0032 | – | 0.0027 | – | – | – | – | –
CN/C(N)=N\C(=O)Nc1nc(Cc2ccc3c(c2)OCO3)cn1C | 7800 | > 20 | inactive | > 20 | inactive | inactive | 5000 | > 20 | –
COc1ccc(C2=C3C(=NC(=N)N3C)C(=O)c3c(OC)ccc(OC)c32)cc1 | 9700 | > 20 | inactive | > 20 | inactive | inactive | 5400 | > 20 | –
